# Compound activity (PubChem)
# Compounds with a hit are over-represented: about 1.7% of the library has one in this group of screens.
# CHRM5 agonist: human M5 muscarinic receptor agonists, primary screen, CHO-K1 cells, Fluo-8 calcium fluorescence | CHO-K1 hM5 cells; 0% DMSO wells, 100% maximal acetylcholine response | activation, % at 3 µM | 360,000 compounds, 0.19% hits | Muscarinic acetylcholine receptor M5 (Homo sapiens), P08912;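 active = activation above the run's mean over test compounds plus 3 SD, cut at about 23% in these data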;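 note: signal is peak over basal fluorescence ratio across the kinetic read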
# Target sequence (P08912 whole entry, looked up): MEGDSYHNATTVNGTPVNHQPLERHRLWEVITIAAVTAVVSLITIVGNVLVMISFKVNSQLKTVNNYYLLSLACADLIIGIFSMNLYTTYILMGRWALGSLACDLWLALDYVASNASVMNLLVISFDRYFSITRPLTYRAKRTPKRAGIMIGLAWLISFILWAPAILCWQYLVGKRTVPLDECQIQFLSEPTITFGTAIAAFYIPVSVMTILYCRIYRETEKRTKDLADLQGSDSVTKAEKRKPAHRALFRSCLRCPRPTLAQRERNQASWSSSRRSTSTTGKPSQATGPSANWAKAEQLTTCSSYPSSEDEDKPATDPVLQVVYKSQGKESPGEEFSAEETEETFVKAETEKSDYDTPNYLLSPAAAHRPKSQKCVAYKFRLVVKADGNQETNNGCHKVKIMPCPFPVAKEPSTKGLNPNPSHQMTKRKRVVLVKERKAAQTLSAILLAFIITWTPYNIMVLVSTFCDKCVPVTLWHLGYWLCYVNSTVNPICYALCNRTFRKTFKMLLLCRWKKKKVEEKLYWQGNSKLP
# CHRM5 PAM: human M5 muscarinic receptor positive allosteric modulators, primary screen, CHO-K1 cells, Fluo-8 calcium fluorescence; Muscarinic acetylcholine receptor M5 (Homo sapiens), P08912; CHO-K1 hM5, ACh EC20 PAM; 0% = ACh EC20, 100% = ACh EC100; activation, % at 3 µM; 360,000 compounds, 0.3% hits;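 active = activation above the run cutoff, the mean activation of all test compounds plus 3 SD, cut at about 18% in these data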
#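 Test system: CHO-K1 hM5 cells / Doses: single-point, 3 µM nominal / Times: Post-acetylcholine fluorescence recording 140 s / Technique: Fluo-8 calcium fluorescence / Measure: Max/basal fluorescence ratio as % of EC20–EC100 ACh window / Benchmarks: low control EC20 acetylcholine (0%), high control EC100 acetylcholine (100%) / Replicates: one well per compound, no replicates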
# CHO-K1 Ca antag: nonselective inhibitor or artifact in parental CHO-K1 cells | inhibition, % at 3 µM | ATP-induced calcium, Fluo-8 fluorescence | 360,000 compounds, 0.6% hits;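 active = inhibition above a per-plate cutoff, the plate's mean sample inhibition plus 3 SD, cut at about 24% in these data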;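 note: 0% = DMSO plus EC80 ATP and 100% = DMSO alone without ATP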
# CHO-K1 Ca PAM: nonselective calcium activators in parental CHO-K1 cells, primary screen, counter-screen for M1 PAM project, cell-based, Fluo-8 calcium fluorescence, full deck, 1536-well; ATP EC20; 0% at ATP EC20, 100% at ATP max; activation, % at 3 µM; 360,000 compounds, 0.02% hits; AID 602247, 2012;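 active = activation above the run cutoff, the mean activation of all test compounds plus 3 SD, cut at about 40% in these data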;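 note: peak over basal fluorescence ratio in a 140 s read after ATP addition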
# M1 ag parental: counter-screen for M1 agonists: effect in parental CHO-K1 cells; 360,000 compounds, 0.48% hits; Fluo-8 calcium fluorescence; scaled to maximal ATP response, vehicle zero; activation, % at 3 µM; AID 602248, 2012; in the data active = activation above about 15%;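 note: untransfected CHO-K1 host cells lacking M1 receptor as counterscreen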
# M5 antag: human M5 muscarinic receptor antagonists, primary screen, CHO cells, Fluo-8 calcium fluorescence. Muscarinic acetylcholine receptor M5 (Homo sapiens), P08912. CHO-hM5 cells, ACh EC80. inhibition, % at 3 µM. 360,000 compounds, 0.59% hits. AID 624040, 2012;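 active = inhibition above a per-plate cutoff, the mean of that plate's test compounds plus 3 SD, cut at about 27% in these data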;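 note: 0% = acetylcholine EC80 with DMSO and 100% = DMSO without agonist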
# * = called active by the depositor; · = no result given.
SMILES,CHRM5 agonist,CHRM5 PAM,CHO-K1 Ca antag,CHO-K1 Ca PAM,M1 ag parental,M5 antag
CCCCN(CCCC)c1ccc(C(=O)c2ccccc2C(=O)O)c(O)c1,10.4,-2.0,-0.7,8.4,15.3*,2.6
O=C(NCCCNC(=O)c1ccco1)c1ccc(Cl)c(Cl)c1,-4.2,-0.3,-11.3,-7.4,1.0,-4.0
Cc1c(-n2c(-c3ccccc3)nc3ccccc3c2=O)c(=O)n(-c2ccccc2)n1C,1.5,8.5,2.7,10.8,20.6*,-7.8
CCOC(=O)N1CCN(C(=O)c2ccc3c(c2)N=C(C)c2cc(Cl)ccc2S3)CC1,-7.0,-5.0,-6.8,7.1,4.3,10.8
Cc1ccc(/C=C/C(=O)c2ccccc(=O)c2O)c(C)c1,1.9,4.1,8.7,-3.6,-0.4,-3.8
C#Cc1ccc([C@@H]2C=C(C(=O)Nc3ccccc3)O[C@H](OCC)[C@H]2CCCO)cc1,-0.4,-1.3,-15.1,0.7,0.1,3.6
COC(=O)c1ccc(C(=O)N2CCCC(N3CCN(c4ccccc4)CC3)C2)nc1 (stereo unspecified),-2.8,1.4,-10.5,14.4,0.9,-8.6
O=C(c1ccccc1[N+](=O)[O-])N1CCCC(C(=O)N2CCCCCC2)C1 (stereo unspecified),-3.7,-2.1,-5.5,5.3,0.6,12.5
COc1ccc(C(C(=O)NC2CCCC2)N(C(=O)c2ccoc2C)c2cc(C)cc(C)c2)cc1 (stereo unspecified),-0.2,2.8,3.1,1.2,-0.6,2.8
CCN(CCn1cccn1)C(=O)CCc1nnc(-c2ccc3c(c2)OCO3)o1,0.5,21.7*,0.2,15.0,0.2,-6.0
O=C(Cc1ccccc1)N1CCN(C(=O)c2ccc([N+](=O)[O-])cc2)CC1,-1.4,-3.8,-9.0,6.1,0.1,1.0
COc1ccc(Cc2n[nH]c(=S)n2NC(=O)Nc2ccc(Cl)c(Cl)c2)cc1,5.9,-23.5,10.1,15.1,9.4,30.2*
COc1ccccc1NC(=O)c1ccc(NC(=O)COC(=O)C2CCCCC2)cc1,-1.7,-11.6,7.1,7.1,19.0*,0.2
Cc1cc(=O)n2nc(N3CCCC(C(=O)NCc4ccc5c(c4)OCO5)C3)sc2n1 (stereo unspecified),-6.8,4.6,-18.5,26.4,1.0,-1.5
COc1ccc(NC(=O)N2c3ccc(OC)cc3C(C)=CC2(C)C)cc1,-0.8,-5.0,25.5*,6.7,0.2,12.6
CCOC(=O)/C(C#N)=N/Nc1ccc(S(=O)(=O)N2CCc3ccccc32)cc1,3.7,-14.2,17.4,8.9,10.6,27.2*
O=S(=O)(Nc1nc2ccccc2[nH]1)c1ccc2ccccc2c1,-6.8,-15.8,-8.3,27.8,1.7,38.9*
O=C(CNC(=O)c1ccccc1F)N/N=C/c1cn[nH]c1-c1ccccc1,-9.3,-20.6,-0.4,15.6,1.6,28.9*
O=[N+]([O-])c1ccc(N2CCN(Cc3ccccc3)CC2)c(S(=O)(=O)N2CCOCC2)c1,-5.2,1.0,-3.0,11.2,-0.4,-3.6
COc1ccc(C2C(C#N)=C(N)Oc3cc(O)ccc32)cc1OC (stereo unspecified),-0.6,-1.6,-14.7,16.8,0.3,-9.6
O=C(O)c1cccc2c1-c1ccccc1/C2=N\Nc1ccccc1,-3.2,2.9,-17.0,7.7,0.5,1.2
CC(c1ccccc1)C1OCC(C[N+]2(C)CCCCC2)O1 (stereo unspecified),-9.1,-17.6,-12.7,16.6,-0.4,30.1*
Cc1cccc(-n2c(C)cc(/C=C3\C(=N)N4N=C(CC(C)C)SC4=NC3=O)c2C)c1,-7.8,-5.8,0.8,13.7,0.2,4.8
CCOC(=O)c1c(NC(C)=O)sc2c1CCCNC2=O,-1.4,-0.3,26.4*,-9.8,-0.3,3.2
CCOC(=O)c1ccc(NC(=O)COC)cc1,-2.6,-1.7,-8.6,18.2,0.6,-9.6
CC1Sc2ccc(S(=O)(=O)N3CCC(C(=O)Nc4ccc(Cl)cc4)CC3)cc2NC1=O (stereo unspecified),-0.4,-13.2,31.3*,-19.6,8.8,33.1*
CCOc1ccc(NC(=O)CCC(=O)NNC(=O)COc2ccc(C)cc2Br)cc1,-0.7,3.4,-12.8,12.9,0.5,-16.6
